Data reported in ChEMBL document CHEMBL3779798, “Novel seleno- and thio-urea derivatives with potent in vitro activities against several cancer cell lines” (Eur J Med Chem, 2016).
pIC50: −log10 of the molar value. Active and inactive are the calls of the source. The rule behind the calls is not given here.

Experiments:
[1] = tested on: A549; experiment: Anticancer activity against human A549 cells assessed as inhibition of cell growth after 24 hrs by MTT assay; format: functional, cell-based; details: A549, 24 h
Method in brief: (§1)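 MTT assay at 3,000 cells/well. Cells treated with DMSO or seven concentrations from 0.5 to 50 µM for 24, 48 or 72 h. MTT added 3 h before the end point; formazan dissolved in DMSO and read at 570 and 630 nm. IC50 is the concentration giving 50% growth inhibition. Media: PANC-1, BxPC3 and 1205Lu in DMEM; DU145 and A549 in RPMI 1640; HT29, HCT116 and RKO in McCoy's 5A, all with 10% FBS and pen/strep, at 37 °C and 5% CO2.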

[2] = tested on: A549; experiment: Anticancer activity against human A549 cells assessed as inhibition of cell growth after 72 hrs by MTT assay; format: functional, cell-based; details: A549, 72 h; method in brief: as §1
[3] = Anticancer activity against human DU145 cells assessed as inhibition of cell growth after 24 hrs by MTT assay; format: functional, cell-based; details: DU-145, 24 h; method in brief: as §1
[4] = Anticancer activity against human DU145 cells assessed as inhibition of cell growth after 72 hrs by MTT assay; format: functional, cell-based; details: DU-145, 72 h; method in brief: as §1
[5] = Anticancer activity against human HCT116 cells assessed as inhibition of cell growth after 48 hrs by MTT assay; format: functional, cell-based; details: HCT-116, 48 h; method in brief: as §1
[6] = Anticancer activity against human HCT116 cells assessed as inhibition of cell growth after 72 hrs by MTT assay; format: functional, cell-based; details: HCT-116, 72 h; method in brief: as §1
[7] = tested on: RKO; experiment: Anticancer activity against human RKO cells assessed as inhibition of cell growth after 24 hrs by MTT assay; format: functional, cell-based; method in brief: as §1
[8] = Anticancer activity against human PANC1 cells assessed as inhibition of cell growth after 24 hrs by MTT assay; format: functional, cell-based; details: PANC-1, 24 h; method in brief: as §1
[9] = Anticancer activity against human PANC1 cells assessed as inhibition of cell growth after 48 hrs by MTT assay; format: functional, cell-based; details: PANC-1, 48 h; method in brief: as §1
[10] = Anticancer activity against human BxPC3 cells assessed as inhibition of cell growth after 24 hrs by MTT assay; format: functional, cell-based; details: BXPC-3, 24 h; method in brief: as §1
[11] = Anticancer activity against human BxPC3 cells assessed as inhibition of cell growth after 72 hrs by MTT assay; format: functional, cell-based; details: BXPC-3, 72 h; method in brief: as §1
[12] = tested on: HT-29; experiment: Anticancer activity against human HT-29 cells assessed as inhibition of cell growth after 72 hrs by MTT assay; format: functional, cell-based; details: HT-29, 72 h; method in brief: as §1
[13] = tested on: RKO; experiment: Anticancer activity against human RKO cells assessed as inhibition of cell growth after 72 hrs by MTT assay; format: functional, cell-based; method in brief: as §1
[14] = tested on: HCT-116; experiment: Potency index, ratio IC50 of 5-FU to IC50 of compound for anticancer activity against human HCT116 cells; format: functional
Method in brief: (§2)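 Colon lines (McCoy's 5A, 10% FBS, penicillin/streptomycin, 37 °C, 5% CO2) seeded at 3,000 cells/well and exposed 24, 48 or 72 h to DMSO or seven concentrations across 0.5–50 µM. MTT added 3 h before end; formazan dissolved in DMSO, absorbance read at 570 and 630 nm. IC50 (50% growth inhibition) from curve fitting; index is the 5-FU IC50 divided by the compound IC50.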

[15] = tested on: HT-29; experiment: Potency index, ratio IC50 of 5-FU to IC50 of compound for anticancer activity against human HT-29 cells; format: functional; method in brief: as §2
[16] = Induction of cell death in human HCT116 cells at 2.5 uM after 24 hrs by calcein-AM and ethidium homodimer-1 staining based flow cytometry analysis (reference value: 1.1%); format: functional, HCT-116
[17] = tested on: HCT-116; experiment: Decrease in number of viable cells in human HCT116 cells at 1 uM after 24 hrs by calcein-AM and ethidium homodimer-1 staining based flow cytometry analysis (reference value: 94.9%); format: functional
[18] = tested on: HCT-116; experiment: Induction of apoptosis in human HCT116 cells assessed as viable cells at 1 uM after 24 hrs by annexin-V staining based flow cytometry analysis (reference value: 90.38%); format: functional; details: HCT-116, 24 h, read-out: Activity
[19] = tested on: HCT-116; experiment: Induction of apoptosis in human HCT116 cells assessed as necrotic cells at 2.5 uM after 24 hrs by annexin-V staining based flow cytometry analysis (reference value: 0.72%); format: functional
[20] = tested on: HCT-116; experiment: Induction of apoptosis in human HCT116 cells assessed as early apoptotic cells at 2.5 uM after 24 hrs by annexin-V staining based flow cytometry analysis (reference value: 7.84%); format: functional
[21] = tested on: HCT-116; experiment: Induction of apoptosis in human HCT116 cells assessed as viable cells at 5 uM after 24 hrs by annexin-V staining based flow cytometry analysis (reference value: 90.38%); format: functional; details: HCT-116, 24 h, read-out: Activity
[22] = tested on: HCT-116; experiment: Induction of apoptosis in human HCT116 cells assessed as early apoptotic cells at 5 uM after 24 hrs by annexin-V staining based flow cytometry analysis (reference value: 7.84%); format: functional
[23] = tested on: HCT-116; experiment: Induction of apoptosis in human HCT116 cells assessed as late apoptotic cells at 5 uM after 24 hrs by annexin-V staining based flow cytometry analysis (reference value: 1.06%); format: functional
[24] = tested on: HCT-116; experiment: Induction of apoptosis in human HCT116 cells assessed as necrotic cells at 5 uM after 24 hrs by annexin-V staining based flow cytometry analysis (reference value: 0.72%); format: functional
[25] = tested on: HCT-116; experiment: Induction of apoptosis in human HCT116 cells assessed as early apoptotic cells after 24 hrs by annexin-V staining based flow cytometry analysis; format: functional, cell-based
[26] = tested on: HCT-116; experiment: Induction of apoptosis in human HCT116 cells assessed as early apoptotic cells at 1 uM after 24 hrs by caspase3/7 reagent based flow cytometry (reference value: 5.18%); format: functional
[27] = tested on: HCT-116; experiment: Induction of apoptosis in human HCT116 cells assessed as necrotic cells at 1 uM after 24 hrs by caspase3/7 reagent based flow cytometry (reference value: 4.14%); format: functional
[28] = tested on: HCT-116; experiment: Induction of apoptosis in human HCT116 cells assessed as late apoptotic cells at 2.5 uM after 24 hrs by caspase3/7 reagent based flow cytometry (reference value: 2.28%); format: functional
[29] = tested on: HCT-116; experiment: Induction of apoptosis in human HCT116 cells assessed as viable cells at 5 uM after 24 hrs by caspase3/7 reagent based flow cytometry (reference value: 88.4%); format: functional; details: HCT-116, 24 h, read-out: Activity
[30] = tested on: HCT-116; experiment: Induction of apoptosis in human HCT116 cells assessed as early apoptotic cells at 5 uM after 24 hrs by caspase3/7 reagent based flow cytometry (reference value: 5.18%); format: functional
[31] = tested on: HCT-116; experiment: Reduction of XIAP level in human HCT116 cells after 24 hrs by western blot analysis; format: functional, cell-based
Method in brief: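 HCT116 cells (6 × 10^5/well) treated with rising concentrations for 24 h. Lysed in RIPA with phosphatase and protease inhibitors and PMSF, cleared at 15,000 g for 10 min. Lysates resolved by SDS-PAGE, transferred to PVDF, probed overnight in the cold with primary antibodies, then peroxidase-linked secondary for 1–4 h at room temperature, detected by ECL; β-actin antibody used.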

[32] = tested on: HCT-116; experiment: Decrease in pro-caspase3 level in human HCT116 cells at 0.5 to 5 uM after 24 hrs by western blot analysis; format: functional, cell-based
Method in brief: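 HCT116 cells (6 × 10^5/well) treated for 24 h. Whole-cell lysates made in RIPA buffer with phosphatase and protease inhibitors and PMSF, cleared at 15,000 g, resolved by SDS-PAGE and transferred to PVDF. Blots probed overnight in the cold with primary antibodies, then peroxidase-linked secondaries, and detected by ECL; β-actin antibody used.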

Br.Br.N=C(N)[Se]Cc1nc2ccccc2nc1C[Se]C(=N)N
pIC50 [1]: 5.52
pIC50 [2]: 6.00
pIC50 [3]: 5.64
pIC50 [4]: 6.00
pIC50 [5]: 6.15
pIC50 [6]: 6.15
pIC50 [7]: 5.42
pIC50 [8]: 5.18
pIC50 [9]: 5.54
pIC50 [10]: 5.44
pIC50 [11]: 5.66
pIC50 [12]: 5.66
pIC50 [13]: 5.60
Ratio IC50 [14]: >50
Ratio IC50 [15]: >50
Activity [16]: 5.1%
Activity [17]: 96.9%
viability at 1 µM [18]: 78.1%
Activity [19]: 0.58%
Activity [20]: 21.6%
viability at 5 µM [21]: 24.6%
Activity [22]: 39.02%
Activity [23]: 35.68%
Activity [24]: 0.68%
Activity [25]: Dose-dependent effect
Activity [26]: 7.18%
Activity [27]: 3.18%
Activity [28]: 5.72%
viability at 5 µM [29]: 16.1%
Activity [30]: 27.66%
Activity [31]: Dose-dependent effect
Activity [32]: Active
